Laboratory results reported in ChEMBL document CHEMBL1154414, “In vitro and in vivo activities of T-705 against arenavirus and bunyavirus infections” (Antimicrob Agents Chemother, 2007).
Activity calls are given as the source filed them. The rule behind the calls is not given here.

What was measured:
[1] = tested on: Punta Toro virus; experiment: Antiviral activity against 500 PFU Punta Toro virus Adames infected C57BL/6 mouse assessed as mean day of death at 50 mg/kg, po twice daily for 5 days administered 4 hrs before viral challenge; assay type: functional
In short: (§1)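 Groups of 15 mice (25–30 placebo) were inoculated subcutaneously with PTV. Drug in 0.4% carboxymethylcellulose was given by oral gavage twice daily.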

[2] = tested on: Punta Toro virus; experiment: Antiviral activity against 500 PFU Punta Toro virus Adames infected C57BL/6 mouse assessed as mean serum ALT levels at 50 mg/kg, po twice daily administered 4 hrs before viral challenge measured on day 4 of viral infection; assay type: functional
In short: (§2)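 C57BL/6 mice received subcutaneous PTV, then oral gavage twice daily for 5–7 days. T-705 was given in 0.4% CMC and ribavirin in saline. Five mice per group (10 placebo) were killed on day 3 or 4, and serum was collected. ALT activity was measured by kinetic assay. Three sham-infected mice set baselines.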

[3] = tested on: Pichinde virus; experiment: Antiviral activity against Pichinde virus An 4763 infected Syrian golden hamster assessed as mean viral titer per 0.1 mL of serum at 60 mg/kg, po twice daily for 7 days administered 4 hrs before viral-challenge measured on day 7 of viral infection; assay type: functional
[4] = tested on: Punta Toro virus; experiment: Antiviral activity against 500 PFU Punta Toro virus Adames infected C57BL/6 mouse assessed as mean viral titer per 0.1 g of liver at 25 mg/kg, po administered 4 hrs before viral challenge measured on day 4 of viral infection; assay type: functional
In short: (§3)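 Mice were infected subcutaneously with PTV and dosed by oral gavage twice daily; 5 per group (10 placebo) were killed on day 3 or 4. Liver homogenate or serum was serially diluted onto triplicate LLC-MK2 monolayers, and CPE was read 6–8 days later. 50% endpoints gave log10 CCID50 per 0.1 g liver or 0.1 ml serum. Detection range was 2.8–9.5; undetectable samples were assigned <2.8.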

[5] = tested on: Pichinde virus; experiment: Antiviral activity against Pichinde virus An 4763 assessed as reduction of 1 log10 unit viral titer yields after 7 to 8 days; assay type: functional
[6] = tested on: Punta Toro virus; experiment: Antiviral activity against Punta Toro virus Adames assessed as reduction of 1 log10 unit viral titer yields after 3 to 5 days; assay type: functional
[7] = tested on: Punta Toro virus; experiment: Antiviral activity against 500 PFU Punta Toro virus Adames infected C57BL/6 mouse assessed as survival at 25 mg/kg, po twice daily for 5 days administered 4 hrs before viral challenge; assay type: functional, organism-based; set-up: dose 25 mg/kg
In short: (§4)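 PTV was inoculated subcutaneously into mice in groups of 15 (25–30 placebo). Dosing was by oral gavage twice daily for 5–7 days, with T-705 suspended in 0.4% CMC and ribavirin in saline. Remaining animals were observed 21–28 days for survival and day of death. Test doses had first been checked for tolerance in uninfected animals.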

[8] = tested on: Punta Toro virus; experiment: Antiviral activity against 500 PFU Punta Toro virus Adames infected C57BL/6 mouse assessed as animals with detectable virus level in liver at 5 mg/kg, po twice daily administered 4 hrs before viral challenge measured on day 3 of viral infection; assay type: functional
In short: (§5)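 T-705 was suspended in 0.4% carboxymethylcellulose and given by oral gavage twice daily. Mice were infected subcutaneously with PTV. Five mice per group (10 placebo) were sacrificed on day 3 or 4. Liver homogenate or serum was serially diluted onto triplicate LLC-MK2 monolayers, and CPE was read at 6–8 days. The detection limit was 2.8 log10 CCID50 per 0.1 g liver or 0.1 ml serum.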

[9] = tested on: Punta Toro virus; experiment: Antiviral activity against 500 PFU Punta Toro virus Adames infected C57BL/6 mouse assessed as mean day of death at 200 mg/kg, po twice daily for 5 days administered 4 hrs before viral challenge; assay type: functional; in short: as §1
[10] = tested on: Punta Toro virus; experiment: Antiviral activity against 500 PFU Punta Toro virus Adames infected C57BL/6 mouse assessed as mean viral titer per 0.1 mL of serum at 5 mg/kg, po twice daily administered 4 hrs before viral challenge measured on day 3 of viral infection; assay type: functional; in short: as §3
[11] = tested on: Punta Toro virus; experiment: Antiviral activity against 500 PFU Punta Toro virus Adames infected C57BL/6 mouse assessed as mean day of death at 10 mg/kg, po twice daily for 5 days administered 4 hrs before viral challenge; assay type: functional; in short: as §1
[12] = tested on: Punta Toro virus; experiment: Antiviral activity against 500 PFU Punta Toro virus Adames infected C57BL/6 mouse assessed as survival at 50 mg/kg, po twice daily for 5 days administered 4 hrs before viral challenge; assay type: functional, organism-based; set-up: dose 50 mg/kg; in short: as §4
[13] = tested on: Punta Toro virus; experiment: Antiviral activity against 500 PFU Punta Toro virus Adames infected C57BL/6 mouse assessed as mean viral titer per 0.1 mL of serum at 25 mg/kg, po twice daily administered 4 hrs before viral challenge measured on day 4 of viral infection; assay type: functional; in short: as §3
[14] = tested on: Pichinde virus; experiment: Antiviral activity against Pichinde virus An 4763 infected Syrian golden hamster assessed as mean day of death at 15 mg/kg, po twice daily for 7 days administered 4 hrs before viral-challenge; assay type: functional
[15] = tested on: Punta Toro virus; experiment: Antiviral activity against 500 PFU Punta Toro virus Adames infected C57BL/6 mouse assessed as animals with detectable virus level in liver at 50 mg/kg, po twice daily administered 4 hrs before viral challenge measured on day 4 of viral infection; assay type: functional; in short: as §5
[16] = tested on: Punta Toro virus; experiment: Antiviral activity against 500 PFU Punta Toro virus Adames infected C57BL/6 mouse assessed as mean serum ALT levels at 200 mg/kg, po twice daily administered 4 hrs before viral challenge measured on day 4 of viral infection; assay type: functional
In short: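 Subcutaneous PTV infection was followed by oral gavage twice daily with drug suspended in 0.4% CMC. Serum was collected from 5 sacrificed mice per group (10 placebo) on day 3 or 4. ALT activity was measured by kinetic assay, and sham-infected mice set the baselines.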

[17] = tested on: Punta Toro virus; experiment: Antiviral activity against 500 PFU Punta Toro virus Adames infected C57BL/6 mouse assessed as animals with detectable virus level in liver at 10 mg/kg, po twice daily administered 4 hrs before viral challenge measured on day 3 of viral infection; assay type: functional; in short: as §5
[18] = tested on: Punta Toro virus; experiment: Antiviral activity against 500 PFU Punta Toro virus Adames infected C57BL/6 mouse assessed as mean serum ALT levels at 30 mg/kg, po twice daily administered 4 hrs before viral challenge measured on day 3 of viral infection; assay type: functional; in short: as §2
[19] = tested on: Pichinde virus; experiment: Antiviral activity against Pichinde virus An 4763 infected Syrian golden hamster assessed as mean viral titer per 0.1 g of liver at 15 mg/kg, po twice daily for 7 days administered 4 hrs before viral-challenge measured on day 7 of viral infection; assay type: functional
[20] = tested on: Punta Toro virus; experiment: Antiviral activity against Punta Toro virus Adames infected Syrian golden hamster assessed as mean day of death at 15 mg/kg, po twice daily for 6 days administered 4 hrs before viral challenge; assay type: functional
[21] = tested on: Punta Toro virus; experiment: Antiviral activity against Punta Toro virus Adames infected Syrian golden hamster assessed as animals with detectable virus level in serum at 60 mg/kg, po twice daily administered 4 hrs before viral challenge measured on day 4 of viral infection; assay type: functional
[22] = tested on: Punta Toro virus; experiment: Antiviral activity against Punta Toro virus Adames infected Syrian golden hamster assessed as inhibition of liver damage at 60 mg/kg, po twice daily administered 4 hrs before viral challenge measured on day 4 of viral infection; assay type: functional, organism-based; set-up: dose 60 mg/kg
[23] = tested on: Punta Toro virus; experiment: Antiviral activity against 500 PFU Punta Toro virus Adames infected C57BL/6 mouse assessed as mean day of death at 25 mg/kg, po twice daily for 5 days administered 4 hrs before viral challenge; assay type: functional; in short: as §1
[24] = tested on: Pichinde virus; experiment: Antiviral activity against Pichinde virus An 4763 infected Syrian golden hamster assessed as survival at 20 mg/kg, po twice daily for 7 days administered 72 hrs post viral-challenge; assay type: functional
[25] = tested on: Pichinde virus; experiment: Antiviral activity against Pichinde virus An 4763 infected Syrian golden hamster assessed as survival at 50 mg/kg, po twice daily for 7 days administered 24 hrs post viral-challenge; assay type: functional, organism-based; set-up: dose 50 mg/kg

With `NC(=O)c1nc(F)cnc1O` [FAVIPIRAVIR] the Activity [1] was >21 days, the Activity [2] was 41 IU/L and the log10CCID50 [3] was <2.8. The log10CCID50 [4] was <2.8, the EC90 [5] was 19 µM and the EC90 [6] was 20 µM. For the same compound, the Activity [7] was “Active”, the Activity [8] was 0% and the Activity [9] was 8 days. The log10CCID50 [10] was 7.2, the Activity [11] was 5 days and the Activity [12] was “Active”. For the same compound, the log10CCID50 [13] was <3.3, the Activity [14] was 11.1 days and the Activity [15] was 0%. It also gave an Activity [16] of 37 IU/L, an Activity [17] of 0% and an Activity [18] of 9 IU/L. It also gave a log10CCID50 [19] of 7.7, an Activity [20] of 5.4 days and an Activity [21] of 20%. For the same compound, the Activity [22] was “Active” and the Activity [23] was >21 days.
In the case of `NC(=O)c1ncn([C@@H]2O[C@H](CO)[C@@H](O)[C@H]2O)n1` [RIBAVIRIN], the Efficacy [24] was 60% and the Activity [25] was “Active”.
